Source: article PMC3082041 (Cancer Chemotherapy and Pharmacology, 2010)

Test system: patients with advanced solid tumors
Assay: Phase I dose escalation, drug-related adverse events
Type: in vivo, human (Japanese patients)
Summary of the method: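 Open, non-randomised escalation in three-patient cohorts at 200, 400, 800 and 1,200 mg/m2 oral bid. Tablets taken >2 h after breakfast and supper for 28 consecutive days, with a single dose on day 1. Toxicity graded weekly by NCI-CTC v2.0. DLT: grade 3/4 non-haematologic or grade 4 haematologic toxicity. MTD: DLT in >33% within 4 weeks.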

[1] = 200 mg/m^2 bid (N = 3), G1, 28-days administration
[2] = 400 mg/m^2 bid (N = 3), G1, 28-days administration
[3] = 400 mg/m^2 bid (N = 3), G2, 28-days administration
[4] = 800 mg/m^2 bid (N = 6), G1, 28-days administration
[5] = 800 mg/m^2 bid (N = 6), G2, 28-days administration
[6] = 800 mg/m^2 bid (N = 6), G3, 28-days administration
[7] = 1,200 mg/m^2 bid (N = 3), G1, 28-days administration
[8] = 1,200 mg/m^2 bid (N = 3), G2, 28-days administration

## Cc1[nH]c(/C=C2\C(=O)Nc3ccccc32)c(C)c1CCC(=O)O [TSU-68, (Z)-3-[2,4-dimethyl-5-(2-oxo-1,2-dihydro-indol-3-ylidenemethyl)-1H-pyrrol-3-yl]-propionic acid]
[1]
  Alanine aminotransferase increased, number of patients: 1
  Alkaline phosphatase increased, number of patients: 1
  Diarrhea, number of patients: 3
  Face edema, number of patients: 1
  Fatigue, number of patients: 1
  Nausea, number of patients: 1
  Upper abdominal pain, number of patients: 1
  Urine discoloration, number of patients: 3
200 mg/m^2 bid (N = 3), G2, 28-days administration
  Chest pain, number of patients: 1
[2]
  Alkaline phosphatase increased, number of patients: 1
  Chest pain, number of patients: 1
  Diarrhea, number of patients: 1
  Face edema, number of patients: 1
  Fatigue, number of patients: 1
  Feces discolored, number of patients: 1
  Urine discoloration, number of patients: 3
[3]
  Albumin decreased, number of patients: 1
  Upper abdominal pain, number of patients: 1
[4]
  Abdominal pain, number of patients: 2
  Alanine aminotransferase increased, number of patients: 2
  Albumin decreased, number of patients: 4
  Alkaline phosphatase increased, number of patients: 3
  Anorexia, number of patients: 3
  Diarrhea, number of patients: 2
  Face edema, number of patients: 1
  Fatigue, number of patients: 3
  Feces discolored, number of patients: 6
  Nausea, number of patients: 2
  Total protein decreased, number of patients: 3
  Urine discoloration, number of patients: 6
  Vomiting, number of patients: 2
[5]
  Abdominal pain, number of patients: 1
  Anorexia, number of patients: 1
  Diarrhea, number of patients: 2
  Fatigue, number of patients: 1
[6]
  Anemia, number of patients: 1
  Arrhythmia, number of patients: 1
  Thrombocytopenia, number of patients: 1
[7]
  Abdominal pain, number of patients: 1
  Alkaline phosphatase increased, number of patients: 1
  Anorexia, number of patients: 2
  Chest pain, number of patients: 1
  Diarrhea, number of patients: 1
  Face edema, number of patients: 2
  Fatigue, number of patients: 2
  Feces discolored, number of patients: 3
  Upper abdominal pain, number of patients: 2
  Urine discoloration, number of patients: 3
[8]
  Abdominal pain, number of patients: 1
  Albumin decreased, number of patients: 1
  Anorexia, number of patients: 1
  Diarrhea, number of patients: 1
  Fatigue, number of patients: 1
  Nausea, number of patients: 1
  Vomiting, number of patients: 1
Total (N = 5), after 28 days
  Abdominal pain, number of patients: 1
  Abdominal pain, patients (%): (20) %
  Alanine aminotransferase increased, number of patients: 3
  Alkaline phosphatase increased, number of patients: 2
  Anorexia, number of patients: 1
  Anorexia, patients (%): (20) %
  Arrhythmia, number of patients: 1
  Arrhythmia, patients (%): (20) %
  Chest pain, number of patients: 2
  Diarrhea, number of patients: 3
  Face edema, number of patients: 3
  Fatigue, number of patients: 4
  Fatigue, patients (%): (80) %
  Feces discolored, number of patients: 4
  Feces discolored, patients (%): (80) %
  Nausea, number of patients: 1
  Nausea, patients (%): (20) %
  Urine discoloration, number of patients: 5
  Urine discoloration, patients (%): (100) %
  Vomiting, number of patients: 1
  Vomiting, patients (%): (20) %
Total, all dose levels (N = 15), 28-days administration
  Abdominal pain, number of patients: 5
